Only some compounds are listed: those with a hit (about 2.1% of all), similar ones and a draw of the others.
m5-HT2A agonist: mouse HTR2A agonism via beta-arrestin recruitment. P35363. activation, % at 7.6 µM. actives 0.66% (n = 360,000). AID 624169. CHO-K1 mHTR2A beta-arrestin complementation, luminescence; percent of 30 µM serotonin response;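 active means activation above a run cutoff, the mean activation of all tested compounds plus 3 SD, cut at about 14% in these data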;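 further: 0% = plate median of compound wells and 100% = 30 µM serotonin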
CXCR6 block: CXCR6 (human) receptor inhibition; actives 0.36% (n = 360,000); CHO-K1 PathHunter CXCR6 beta-arrestin, luminescence; inhibition, % at 20 µM; O00574; in the data active means inhibition above about 34%, passing the limit was not always enough;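 further: antagonist mode with CXCL16 agonist at 10 nM final; 0% = 10 nM CXCL16 with DMSO and 100% = unstimulated wells without agonist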
APJ antagonist: blocks the human apelin receptor APJ. P35414. CHO-K1 APJ beta-arrestin complementation, luminescence. inhibition, % at 20 µM. actives 0.32% (n = 330,000). AID 2521;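 active means inhibition above about 40% at 20 µM, limit read from the data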;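 further: cells challenged with 10 nM apelin-13 agonist together with compound; plate controls were apelin-13 plus DMSO wells for no effect and DMSO wells lacking apelin-13 for full effect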
APJ agonist: APJ receptor agonism | activation, % at 20 µM | actives 0.11% (n = 330,000) | CHO-K1 APJ PathHunter beta-arrestin, luminescence; 0% DMSO wells, 100% apelin | P35414;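 active means activation more than six SD over the plate average, tested at 20 µM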;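 further: 0% = DMSO alone and 100% = apelin-13 at 10 nM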
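Test system: CHO-K1 APJ beta-arrestin complementation cell line. Amount: cell density 1000 per well. Controls: DMSO negative, 10 nM Apelin-13 positive. Signal: luminescent beta-gal fragment complementation, chemiluminescent substrate. Read-out basis: agonist-driven arrestin binding to APJ. Timing: compound stimulation 90 min at 25 °C, detection 60 min.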
CCR6 antagonist: CCR6 (human) receptor antagonism; P51684; CHO-K1 CCR6 PathHunter beta-arrestin, luminescence, CCL20-stimulated; inhibition, % at 20 µM; actives 0.49% (n = 340,000); AID 493098;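 active means compounds whose inhibition of the agonist-driven luminescence signal at 20 µM reaches about 50%, limit read from the data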;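 further: cells stimulated with CCL20 at 14 nM final; plate controls were DMSO with CCL20 for no effect and DMSO without agonist for full effect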
Target sequence (P51684 whole entry, looked up): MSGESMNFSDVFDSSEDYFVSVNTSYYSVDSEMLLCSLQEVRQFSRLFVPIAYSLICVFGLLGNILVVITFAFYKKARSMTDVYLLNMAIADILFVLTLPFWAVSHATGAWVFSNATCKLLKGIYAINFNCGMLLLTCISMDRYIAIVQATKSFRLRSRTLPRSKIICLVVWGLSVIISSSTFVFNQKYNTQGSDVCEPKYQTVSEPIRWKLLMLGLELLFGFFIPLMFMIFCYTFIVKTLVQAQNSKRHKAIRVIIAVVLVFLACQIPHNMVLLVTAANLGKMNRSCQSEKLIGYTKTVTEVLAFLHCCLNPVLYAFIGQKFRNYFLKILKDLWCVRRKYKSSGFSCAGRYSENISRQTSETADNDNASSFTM
EBI2 block: antagonists of human EBI2 receptor; P32249; EBI2 beta-arrestin recruitment, luminescence, 7a,25-OHC stimulated; inhibition, % at 5 µM; actives 0.81% (n = 360,000); AID 651636; in the data active means inhibition above about 38%;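 further: enzyme fragment complementation signal reports receptor beta-arrestin coupling in cells; 0% = agonist plus DMSO wells and 100% = wells without agonist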
Target sequence (P32249 whole entry, looked up, the tested form may be a part): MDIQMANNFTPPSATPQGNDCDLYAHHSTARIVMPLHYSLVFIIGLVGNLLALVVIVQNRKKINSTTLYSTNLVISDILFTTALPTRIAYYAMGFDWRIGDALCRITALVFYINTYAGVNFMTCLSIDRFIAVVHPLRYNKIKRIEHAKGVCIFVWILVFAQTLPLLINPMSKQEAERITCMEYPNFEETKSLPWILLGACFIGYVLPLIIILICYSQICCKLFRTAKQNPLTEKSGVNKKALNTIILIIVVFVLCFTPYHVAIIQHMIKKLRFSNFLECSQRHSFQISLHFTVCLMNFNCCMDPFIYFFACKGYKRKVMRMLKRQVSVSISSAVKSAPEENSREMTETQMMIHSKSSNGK
EBI2 antag conf: confirmation of human EBI2 receptor antagonists | shares compounds with EBI2 block | EBI2 beta-arrestin luminescence, 7a,25-OHC antagonism | AID 651997 | actives 29% (n = 2,400) | inhibition, % at 5 µM;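 active means inhibition of at least 50%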
EBI2 ag: EBI2 agonism counter-screen; shares compounds with EBI2 block; EBI2-expressing cells, agonist mode, luminescence, 60 min; 0% vehicle, 100% 7α,25-dihydroxycholesterol control; activation, % at 5 µM; 2,400 tested, under 10 active; AID 652000;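 active means activation of at least 50%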
bGal cs: inhibits E. coli beta-galactosidase, counter-screen for EBI2 antagonists. inhibition, % at 5 µM. actives 1% (n = 2,400). purified beta-galactosidase, luminescent Galacton Star, 15 min. shares compounds with EBI2 block;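 active means replicate-average signal at least 3 plate SD below neutral wells, shown as high inhibition, flagging enzyme-inhibiting false positives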;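 further: 0% = DMSO wells with enzyme and 100% = wells lacking enzyme; higher means stronger loss of beta-gal luminescence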
The depositor's hits bear a star; / = not tested or not shown.

SMILES | m5-HT2A agonist | CXCR6 block | APJ antagonist | APJ agonist | CCR6 antagonist | EBI2 block | EBI2 antag conf | EBI2 ag | bGal cs
COc1ccc(S(=O)(=O)N2CCN(C(=O)COc3ccc(C)c(C)c3)CC2)cc1OC | -2 | 6 | -7 | 3 | 3 | 77* | 32 | -2 | -12
O=[N+]([O-])c1ccc(N/N=C/c2cn(-c3ccccc3)nc2-c2ccccc2)cc1 | 3 | 16 | 26 | -3 | 29 | 44* | 17 | -1 | 8
CCCCn1nnnc1C(c1cccs1)N1CCN(C/C=C/c2ccccc2)CC1 (configuration not stated) | -5 | 6 | / | / | / | 44* | 9 | 1 | 6
CCOC(=O)C1=CCN(S(=O)(=O)c2ccccc2Cl)C1c1cccc(C)c1 (configuration not stated) | -2 | 1 | / | / | / | 40* | 25 | 0 | 8
CCOc1ncccc1C(=O)Nc1ccc(C(=O)Nc2ccc(OC)cc2)cc1 | -4 | 17 | 4 | -7 | 4 | 57* | 31 | 2 | 1
CNS(=O)(=O)c1ccc(CNC[C@H]2O[C@@H](n3ccc(N)nc3=O)[C@H](O)[C@@H]2O)cc1 | 0 | 2 | / | / | / | -8 | / | / | /
Cc1ccc(OCC(=O)N2CCC3(CC2)CC(=O)c2ccccc2O3)cc1 | -4 | 4 | 4 | 0 | -3 | 86* | 60* | 1 | 6
COc1ccc(-c2c(C#Cc3ccsc3)c3cc(-c4cccc5[nH]ccc45)ccc3n2C)cc1 | -9 | -4 | -10 | 1 | 8 | 6 | / | / | /
COc1cccc(NC(=O)c2ccc(-n3cnnn3)cc2)c1 | 1 | 1 | -1 | -1 | 7 | 27 | / | / | /
Cc1cccc(OCC(=O)N2CCC(c3ccccc3)C2)c1 (configuration not stated) | -8 | 1 | -3 | 1 | -9 | 46* | 44 | 1 | 3
Cc1ccc(S(=O)(=O)N/N=C\c2cc([N+](=O)[O-])ccc2Cl)cc1 | 0 | 29 | 21 | -10 | 40 | 2 | / | / | /
Cc1nn(-c2ccccc2)c2c1C(c1ccncc1)C(C#N)=C(N)O2 (configuration not stated) | -1 | 5 | -14 | 1 | -1 | -4 | / | / | /
CC1(C(=O)Nc2cccc(NS(C)(=O)=O)c2)CCN1CCc1ccccc1 (configuration not stated) | -5 | 2 | / | / | / | -8 | / | / | /
O=C(/C=C/[C@H]1O[C@@H](n2cnc3c(NC(=O)c4ccccc4)ncnc32)[C@H](O)[C@@H]1O)NCC1CCCCC1 | 0 | -2 | / | / | / | -16 | / | / | /
CC(=O)Nc1ccc(Nc2cc(C)nc3c(-c4ccc(Cl)cc4)c(C)nn23)cc1 | -1 | -1 | 17 | -3 | 0 | 46* | 44 | 1 | -4
O=C(/C=C/c1ccccc1)N1CCN(c2ccccn2)CC1 | 2 | 7 | 9 | -3 | 13 | 88* | 74* | 1 | 2
C(=C\c1ccccc1)/CN1CCN(C(c2cc3ccccc3o2)c2nnnn2C2CCCC2)CC1 (configuration not stated) | -2 | -2 | / | / | / | 52* | 7 | 1 | 4
O=C1CCNc2c(Cl)cc(Cl)cc21 | -2 | 0 | 6 | 1 | -6 | -1 | / | / | /
CC(C)(C)NC(=O)C(C1CC1)n1c(=O)c(-c2ccccc2)nc2ccccc21 (configuration not stated) | 5 | / | / | / | / | 6 | / | / | /
CCOCCCNC(=O)c1cn(CC)c2ccc(S(=O)(=O)N3CCOCC3)cc2c1=O | 9 | 14 | 3 | 0 | 7 | -4 | / | / | /
CC(=O)c1ccc(Nc2ccc([N+](=O)[O-])c3nonc23)cc1 | -5 | 32 | 36 | -5 | 40 | 7 | / | / | /
CC(C)(C)C(=O)Nc1nc(-c2ccccc2)ns1 | -2 | -7 | -12 | -1 | 0 | 0 | / | / | /
COc1ccc([C@H]2CC(=O)C=C(c3ccc(C)c(F)c3)C2)cc1 | -8 | -1 | 4 | -4 | 14 | 53* | 46 | 2 | -2
Cc1ccc(NC(=O)N2CCC(O)(c3ccc(Cl)cc3)CC2)cc1 | -8 | -7 | 1 | 3 | 8 | 78* | 75* | 0 | 9
CSCc1ccc(C(=O)NCc2ccccc2)cc1 | -7 | -6 | -9 | -2 | 6 | 15 | / | / | /
SMILES | m5-HT2A agonist | CXCR6 block | APJ antagonist | APJ agonist | CCR6 antagonist | EBI2 block | EBI2 antag conf | EBI2 ag | bGal cs
Cc1ccccc1OCCC(=O)N1CCN(S(=O)(=O)c2ccccc2F)CC1 | -3 | -1 | 14 | 4 | -2 | 25 | / | / | /
CCC(=O)n1nc(-c2ccc(Cl)cc2)nc1SC | -2 | -16 | -8 | -4 | 7 | 9 | / | / | /
O=C(/C=C/c1ccc(Cl)cc1Cl)N1CCN(c2ccccc2[N+](=O)[O-])CC1 | -4 | 4 | -3 | 3 | 4 | 82* | 62* | 1 | 3
CNC(=S)N1N=C(c2ccc(C)cc2)CC1c1cc(OC)ccc1OC (configuration not stated) | -3 | -1 | -5 | -6 | 8 | -2 | / | / | /
O=C(CNC(=O)c1cc(-c2ccccc2)nn1-c1ccccc1)Nc1ccccc1Br | 3 | -11 | / | / | 17 | 0 | / | / | /
Cc1cc(C)n2c(=O)c3ccc(Cl)cc3nc2c1C#N | -4 | -5 | -1 | 1 | 12 | 6 | / | / | /
CC1=NN(c2ccccc2)C(=O)/C1=C\C=C\c1ccccc1 | 1 | 12 | 3 | -3 | 19 | 7 | / | / | /
CCCC(=O)n1nc(-c2ccc(Cl)cc2)nc1SC | 9 | -13 | 0 | -3 | -13 | 80* | 40 | 1 | 9
O=C(COC(=O)c1ccc(Cl)cc1Cl)Nc1cccc(S(=O)(=O)NC2=NCCC2)c1 | -4 | 0 | -3 | -2 | 7 | -10 | / | / | /
CC(C)(C)OC(=O)N(CCc1ccccc1)Cc1ccc(OCc2cccc(NC(=O)/C=C/c3ccccc3)c2)cc1 | -4 | 5 | / | / | 2 | 59* | 15 | 1 | 5
O=C(Nc1ccc2c(c1)OCO2)N1CCN(c2ccccc2Cl)CC1 | -3 | 4 | 13 | -6 | 6 | 50* | 37 | -1 | 3
CCS(=O)(=O)N1Cc2ccccc2CC1C(=O)NCCc1c[nH]c2ccccc12 (configuration not stated) | 4 | 16 | 0 | 1 | 5 | 44* | 18 | 1 | 2
COc1cc2nc(SCc3ccc(Cl)cc3Cl)n(Cc3cccs3)c(=N)c2cc1OC | 0 | -5 | 7 | -3 | 4 | 43* | 30 | 1 | 1
CCOC(=O)C1(CCOc2ccccc2)CCN(C(=O)c2ccc(-n3cccn3)cc2)CC1 | -4 | -1 | -1 | 1 | 13 | 88* | 68* | 0 | 7
